Assay results from different studies.
Protocols differ between the studies behind these lines. pEC50, pIC50, pKi: −log10 of the molar value.
CA12: Carbonic anhydrase 12 (CA12, Homo sapiens, UniProt O43570)
GHSR: Growth hormone secretagogue receptor type 1 (GHSR, Homo sapiens, UniProt Q92847)
SLC6A3: Sodium-dependent dopamine transporter (SLC6A3, Homo sapiens, UniProt Q01959)
ACE: Angiotensin-converting enzyme (ACE, Homo sapiens, UniProt P12821)
DRD3: D(3) dopamine receptor (DRD3, Homo sapiens, UniProt P35462)

Structure (SMILES)	target	test	conditions	endpoint	value
O=C(Nc1cccc(F)c1)Nc1ccc2c(c1)C=CCP(=O)(O)O2	CA12	enzyme activity, inhibitor, stopped-flow		pKi	< 5.00
CC[C@H](C)[C@H](NC(=O)[C@H](C)NC(=O)[C@H](C)NC(=O)[C@H](CCC(=O)O)NC(=O)[C@H](CCCNC(=N)N)NC(=O)[C@H](C)NC(=O)[C@H](CC(C)C)NC(=O)[C@H](CC(C)C)NC(=O)[C@H](CCCNC(=N)N)NC(=O)[C@H](CCCNC(=N)N)NC(=O)[C@H](C)NC(=O)[C@H](Cc1c[nH]cn1)NC(=O)[C@H](CCC(=O)O)NC(=O)[C@@H]1CCCN1C(=O)[C@H](CO)NC(=O)[C@H](CC(C)C)NC(=O)[C@H](Cc1ccccc1)NC(=O)[C@H](Cc1c[nH]c2ccccc12)NC(=O)[C@H](CO)NC(=O)CN)C(=O)N1CCC[C@H]1C(=O)N1CCC[C@H]1C(=O)N1CCC[C@H]1C(=O)N1CCC[C@H]1C(=O)N[C@H](C(=O)N1CCC[C@H]1C(=O)N1CCC[C@H]1C(=O)N1CCC[C@H]1C(=O)O)C(C)C	GHSR	calcium signal, agonist, fluorescence		pEC50	6.72
COC(=O)[C@H]1[C@@H](c2ccc(Cl)c(Cl)c2)C[C@@H]2CC[C@H]1N2CCCOCc1ccc2cc3ccccc3cc2c1	SLC6A3	ligand displacement, radioligand	pH 7.4	pKi	7.29
O=C(Nc1ccc2c(c1)C=CCP(=O)(O)O2)c1ccc(F)cc1	CA12	enzyme activity, inhibitor, stopped-flow		pKi	8.40
CC(C)C[C@H](NC(=O)[C@@H](NC(=O)[C@@H](NC(=O)[C@@H]1CCCN1C(=O)[C@@H](N)CCC(=O)O)C(C)C)[C@@H](C)O)C(=O)N[C@H](C(=O)O)[C@@H](C)O	ACE	enzyme activity, inhibitor		pIC50	~3.06
Cc1[nH]c(C)c(S(=O)(=O)Nc2ccc(S(=O)(=O)F)c(F)c2)c1C(=O)N1CCC(F)(F)C1	DRD3	β-arrestin recruitment, antagonist		pIC50	5.19
CC[C@H](C)[C@H](NC(=O)[C@H](C)NC(=O)[C@H](C)NC(=O)[C@H](CCC(=O)O)NC(=O)[C@H](CCCNC(=N)N)NC(=O)[C@H](C)NC(=O)[C@H](CC(C)C)NC(=O)[C@H](CC(C)C)NC(=O)[C@H](CCCNC(=N)N)NC(=O)[C@H](CCCNC(=N)N)NC(=O)[C@H](CC(C)C)NC(=O)[C@H](Cc1c[nH]cn1)NC(=O)[C@H](CCC(=O)O)NC(=O)[C@@H]1CCCN1C(=O)[C@H](CO)NC(=O)[C@H](CC(C)C)NC(=O)[C@H](Cc1ccccc1)NC(=O)[C@H](Cc1ccc(O)cc1)NC(=O)[C@H](CO)NC(=O)CN)C(=O)N1CCC[C@H]1C(=O)N1CCC[C@H]1C(=O)N1CCC[C@H]1C(=O)N1CCC[C@H]1C(=O)N[C@H](C(=O)N[C@@H](CC(C)C)C(=O)N1CCC[C@H]1C(=O)N[C@@H](CC(C)C)C(=O)O)C(C)C	GHSR	calcium signal, antagonist, fluorescence		pIC50	5.96
CCC(CNc1nc(-c2cn3ccnc3cc2C)nc2ccccc12)c1ccccc1 (stereo not drawn)	SLC6A3	ligand displacement, radioligand		pIC50	5.34
Cc1[nH]c(C)c(S(=O)(=O)Nc2ccc(S(F)(F)(F)(F)F)cc2)c1C(=O)N(C)C	DRD3	β-arrestin recruitment, antagonist		pIC50	5.77
CC(C)C[C@H](NC(=O)[C@H](Cc1ccc(O)cc1)NC(=O)[C@@H](N)C(C)C)C(=O)N[C@@H](CCC(=O)O)C(=O)N[C@@H](CCC(N)=O)C(=O)O	ACE	enzyme activity, inhibitor, absorbance		pIC50	4.55
CC(C)C[C@H](NC(=O)[C@H](CCC(=O)O)NC(=O)[C@H](C)NC(=O)[C@@H](NC(=O)[C@H](Cc1ccccc1)NC(=O)[C@H](CC(C)C)NC(=O)[C@H](CCCNC(=N)N)NC(=O)[C@H](C)NC(=O)[C@H](C)NC(=O)[C@H](CCCCN)NC(=O)[C@H](CCC(=O)O)NC(=O)[C@H](CO)NC(=O)[C@H](CC(C)C)NC(=O)[C@H](Cc1ccc(O)cc1)NC(=O)[C@H](CCC(=O)O)NC(=O)[C@H](CC(=O)O)NC(=O)[C@H](CC(C)C)NC(=O)[C@H](CC(C)C)NC(=O)[C@H](CCC(=O)O)NC(=O)[C@@H](NC(=O)[C@H](Cc1ccccc1)NC(=O)[C@H](CCC(=O)O)NC(=O)[C@H](CCC(=O)O)NC(=O)[C@H](CCC(=O)O)NC(=O)[C@H](C)NC(=O)[C@@H](N)CO)[C@@H](C)O)C(C)C)C(=O)N[C@@H](CCCCN)C(=O)N[C@@H](CCCCN)C(=O)O	Glucagon-like peptide 1 receptor (GLP1R, Homo sapiens, UniProt P43220)	calcium signal, antagonist, fluorescence		pIC50	4.80
O=C(Nc1cccc(Cl)c1)Nc1ccc2c(c1)C=CCP(=O)(O)O2	CA12	enzyme activity, inhibitor, stopped-flow		pKi	< 5.00
N#C[Se]CCCCOc1ccc2c(-c3ccccc3)cc(=O)oc2c1	CA12	enzyme activity, inhibitor, stopped-flow		pKi	6.53
O=C(Nc1ccc(Br)cc1)Nc1ccc2c(c1)C=CCP(=O)(O)O2	CA12	enzyme activity, inhibitor, stopped-flow		pKi	< 5.00
CCOC(=O)c1ccc(OC(=O)CCCCCN=C(N)N)cc1	Kallikrein-2 (Homo sapiens, UniProt P20151)	enzyme activity, inhibitor		pIC50	6.37
CC(C)[C@H](NC(=O)[C@@H](N)CCC(=O)O)C(=O)N[C@@H](CC(N)=O)C(=O)N[C@@H](Cc1ccc(O)cc1)C(=O)N[C@@H](CC(=O)O)C(=O)O	ACE	enzyme activity, inhibitor		pIC50	~2.81
Cc1[nH]c(C)c(S(=O)(=O)Nc2ccc(S(F)(F)(F)(F)F)c(Cl)c2)c1C(=O)N1CCC(F)(F)C1	DRD3	β-arrestin recruitment, antagonist		pIC50	5.96
CC(C)C[C@H](NC(=O)CNC(=O)[C@H](CCCNC(=N)N)NC(=O)[C@H](Cc1c[nH]c2ccccc12)NC(=O)[C@H](Cc1ccccc1)NC(=O)[C@@H]1CCCN1C(=O)CN)C(=O)N[C@@H](CO)C(=O)N[C@@H](CCCNC(=N)N)C(=O)N[C@@H](CCCNC(=N)N)C(=O)N1CCC[C@H]1C(=O)N[C@@H](CC(C)C)C(=O)N[C@@H](CCCNC(=N)N)C(=O)O	GHSR	calcium signal, antagonist, fluorescence		pIC50	5.47
Cc1ccc(C(=O)Nc2ccc3c(c2)C=CCP(=O)(O)O3)cc1	CA12	enzyme activity, inhibitor, stopped-flow		pKi	8.11
CC[C@H](C)[C@H](NC(=O)[C@H](C)NC(=O)[C@H](C)NC(=O)[C@H](CCC(=O)O)NC(=O)[C@H](CCCNC(=N)N)NC(=O)[C@H](CCC(=O)O)NC(=O)[C@H](CC(C)C)NC(=O)[C@H](CCSC)NC(=O)[C@H](CCCNC(=N)N)NC(=O)[C@H](CCCNC(=N)N)NC(=O)[C@H](CC(C)C)NC(=O)[C@H](Cc1c[nH]cn1)NC(=O)[C@H](CCC(=O)O)NC(=O)[C@@H]1CCCN1C(=O)[C@H](CO)NC(=O)[C@H](CC(C)C)NC(=O)[C@H](Cc1ccccc1)NC(=O)[C@H](Cc1ccc(O)cc1)NC(=O)[C@H](CO)NC(=O)CN)C(=O)N1CCC[C@H]1C(=O)N1CCC[C@H]1C(=O)N1CCC[C@H]1C(=O)N1CCC[C@H]1C(=O)N[C@H](C(=O)N1CCC[C@H]1C(=O)N1CCC[C@H]1C(=O)N[C@@H](CC(C)C)C(=O)O)C(C)C	GHSR	calcium signal, antagonist, fluorescence		pIC50	5.86
O=C(Nc1cccc(C(F)(F)F)c1)Nc1ccc2c(c1)C=CCP(=O)(O)O2	CA12	enzyme activity, inhibitor, stopped-flow		pKi	< 5.00
